In ChEMBL document CHEMBL1156711, “Synthesis and cytotoxicity evaluation of some benzimidazole-4,7-diones as bioreductive anticancer agents” (Eur J Med Chem, 2008):

Columns and labels:
[1] = test system: HT-29; assay: Cytotoxicity against human HT29 cells after 72 hrs by MTT assay; assay type: functional, cell-based; settings: HT-29, 72 h
Procedure, shortened: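 HT29 grown in DMEM with 10% FBS and 2 mM L-glutamine at 37 °C, 5% CO2. Seeded at 3000 cells/well and treated 24 h later; vehicle 0.1% DMSO in PBS. MTT 0.5 mg/mL for 3 h, DMSO solubilization, OD 550 nm, triplicates, corrected for MTT blank and normalized to untreated. IC50 by Chou–Talalay median-effect plot.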

[2] = test system: HT-29; assay: Cytotoxicity against human HT29 cells after 72 hrs by MTT assay in presence of 2 uM dicoumarol; assay type: functional, cell-based; settings: HT-29, 72 h

SMILES	IC50 [1] [nM]	IC50 [2] [nM]
CC1=C(C)C(=O)c2c(nc(CC(C)(C)[N+](=O)[O-])n2C)C1=O	> 100000	–
CO[C@@]12[C@H](COC(N)=O)C3=C(C(=O)C(C)=C(N)C3=O)N1C[C@@H]1N[C@@H]12 [MITOMYCIN]	900	2100
